High-throughput results deposited in PubChem by The Scripps Research Institute Molecular Screening Center.
Most compounds without a hit are left out; they make up all but 2% or so of the library.
ASAP1 GAP inh = inhibitors of human ASAP1 ArfGAP activity. 0.19% of 360,000 active. AID 624377. ASAP1-stimulated ARF1 GTP hydrolysis, GDP FP detection. inhibition, % at 16.5 µM; in the data active = inhibition above about 25%;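 also: 0% = vehicle with enzyme and substrate and 100% = no enzyme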
MBD2 inh = inhibitors of human MBD2 binding to methylated oligonucleotide | Q9UBB5 | TR-FRET | inhibition, % at 4.4 µM | 0.31% of 370,000 active; in the data active = inhibition above about 13%
LEDGF integ inh = blocks HIV-1 LEDGF/p75-dependent DNA integration | TR-FRET IN-LEDGF/p75 DNA integration, Eu/Cy5 | inhibition, % at 3.7 µM | 0.64% of 370,000 active | AID 743269;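 active = inhibition above the screen-wide mean plus 3 SD, cut at about 13% in these data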;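 also: signal is the Cy5 over europium emission ratio at 671 and 618 nm; 0% = plate median of compound wells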
UHRF1 MBD2 ctr = UHRF1 methyl-DNA binding inhibition | UHRF1 binding to methylated oligo, TR-FRET | 0.75% of 370,000 active | inhibition, % at 4.4 µM; in the data active = inhibition above about 21%;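 also: UHRF1 SRA domain binding a hemimethylated CpG hairpin DNA probe; 0% = median of test compound wells and 100% = reference inhibitor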
ARFGAP1 inhibitor = inhibits rat ARF GTPase activating protein 1 | inhibition, % at 16.5 µM | Arfgap1-stimulated ARF1 GTP hydrolysis, GDP FP detection | 0.26% of 360,000 active;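 active = inhibition above a per-plate limit, mean inhibition of low control wells plus 3 SD, cut at about 25% in these data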;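 also: 0% = DMSO wells with enzyme and 100% = wells lacking Arfgap1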
Target sequence (Q62848 1-136 limits assumed): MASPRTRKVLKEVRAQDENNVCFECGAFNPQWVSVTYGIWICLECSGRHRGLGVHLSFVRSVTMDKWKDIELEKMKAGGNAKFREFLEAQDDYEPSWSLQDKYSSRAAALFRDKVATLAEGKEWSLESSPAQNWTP
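System: truncated rat Arfgap1 GAP domain / Medium: HEPES-based buffer, pH 7.5 / Also added: N-terminally truncated human ARF1-GTP substrate / Incubation: enzyme reaction 120 min at 25 °C after 20 min preincubation / Measured by: FP of antibody-bound GDP Alexa 633 tracer, ex 620/em 688 nm / Replicates: singlicate, each compound tested once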
TCR CD3 inh = blocks the human TCR-CD3 interaction; inhibition, % at 9.4 µM; 0.37% of 360,000 active; TAMRA-labeled TCR probe fluorescence, biochemical;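 also: recombinant mutant TCR 2C K166C tagged with TAMRA read by polarization; 0% = receptor in buffer alone and 100% = receptor with positive control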
BSA TAMRA ctr = counter-screen for TCR-CD3 interaction inhibitors: BSA probe. 10% of 1,200 active. inhibition, % at 9.4 µM. AID 652035. TAMRA-labeled BSA probe fluorescence counterscreen. shares compounds with TCR CD3 inh; in the data active = inhibition above about 23%;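 also: 0% = buffer low control and 100% = reference high control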
TCR-CD3 conf = confirmation of human TCR-CD3 interaction inhibitors; shares compounds with TCR CD3 inh; TAMRA-labeled TCR probe fluorescence binding assay; inhibition, % at 9.4 µM; 48% of 1,200 active
An asterisk follows results filed as active; . = no result shown. Rule as the data show it, unless noted: active = inhibition above about 19%; inactive = the rest.

SMILES	ASAP1 GAP inh	MBD2 inh	LEDGF integ inh	UHRF1 MBD2 ctr	ARFGAP1 inhibitor	TCR CD3 inh	BSA TAMRA ctr	TCR-CD3 conf
N#C/C(=C/c1ccc(O)c(O)c1)c1nc2ccccc2[nH]1	-3.5	-1.3	7.3	-6.1	-1.6	35.5*	-12.0	48.0*
Cc1cccc(Nc2cc(=O)n(C)c(=O)[nH]2)c1	0.1	2.4	4.3	1.4	-10.2	4.0	.	.
O=C(CCc1ccccc1)NNC(=O)c1cc(Cl)ccc1O	12.4	8.5	-7.8	2.2	-5.7	23.7*	48.7*	46.6*
Cc1cccc(C)c1NC(=O)COC(=O)c1c2c(nc3ccccc13)/C(=C\c1ccc3c(c1)OCO3)CCC2	8.8	-9.2	4.9	-25.7	1.4	58.5*	49.3*	30.3*
Oc1c(Cl)cc(Oc2cc(Cl)c(O)c(CN3CCOCC3)c2)cc1CN1CCOCC1	-5.5	-1.6	1.3	-0.1	-5.5	-2.7	.	.
O=C(Nc1nnc([C@H]2C[C@H](O)[C@@H](CO)O2)s1)c1cccc(Oc2ccccc2)c1	4.2	-5.5	2.0	-1.1	-10.5	21.4*	-0.9	5.2
NC(=O)c1cccc(-c2coc3c(C(=O)NCc4cccnc4)cccc23)c1	-6.5	0.9	-0.3	-3.7	3.8	-7.3	.	.
COC(=O)C1=C(CSc2nc3c(cc2C#N)CN(C)CC3)OC(N)=C(C#N)C1c1ccc(F)cc1 (stereo not given)	-0.3	-1.6	5.6	0.1	2.8	19.7*	-3.3	0.5
CNC(=S)NNC(=O)c1oc2nc(-c3ccccc3)cc(C)c2c1N	-5.2	-3.9	-8.7	-10.9	2.2	29.3*	-0.6	18.3
CCOc1ccc(S(=O)(=O)NCCC(=O)NCCCSc2ccccc2)cc1	2.5	3.6	2.2	1.2	14.4	43.2*	-0.7	1.7
Cc1ccccc1NC(=O)C1c2cccc[n+]2CC(=O)N1Cc1ccc2c(c1)OCO2 (stereo not given)	3.4	-7.3	2.1	-2.5	4.7	-4.4	.	.
CN(C)c1ccc(CNC(=O)C2(C)Cc3c(-c4cccc(C(F)(F)F)c4)ccnc3O2)cc1 (stereo not given)	18.9	-5.5	-2.7	0.9	-5.1	8.2	.	.
CC(=O)c1ccc(NC(=O)c2cn(-c3ccccc3)nc2-c2ccncc2)cc1	6.3	2.1	-0.1	1.4	-10.0	-0.4	.	.
Cc1c(N=C2C=CC(=O)c3ccccc32)c(=O)n(-c2ccccc2)n1C	7.1	-16.9	5.8	-10.1	4.8	1.8	.	.
O=C(N/N=C/c1cccc([N+](=O)[O-])c1O)c1cccs1	-5.1	-21.2	-4.5	-15.6	4.2	28.7*	-9.6	31.4*
NNC(=O)c1nc[nH]c1C(=O)Nc1ccccc1[N+](=O)[O-]	7.9	-4.3	2.1	-3.1	17.7	30.1*	-6.7	10.2
Nc1cc(-c2cccc([N+](=O)[O-])c2)[nH]n1	-2.0	0.6	2.6	-2.2	7.0	-1.7	.	.
Cc1cc(C(=O)C(C)OC(=O)c2ccc(NC(=O)CC#N)cc2)c(C)n1-c1ccc(OC(F)F)cc1 (stereo not given)	18.1	0.9	-2.6	1.2	16.0	24.2*	5.2	18.2
Oc1c(Cl)cc(Cl)cc1/C=N/NC(=S)NC1CC2C=CC1C2 (stereo not given)	1.3	1.7	2.4	-16.8	-10.6	22.6*	-17.6	28.3*
O=C(N/N=C/c1cc([N+](=O)[O-])cc([N+](=O)[O-])c1O)/C(=C\c1cccs1)NC(=O)c1ccccc1	10.4	-0.4	-5.3	-7.1	2.7	47.4*	-1.8	45.4*
Cc1coc2c1c(C)cc1oc(=O)c(CC(=O)N[C@@H](CC(C)C)C(=O)O)c(C)c12	-3.5	-6.9	2.1	-1.8	17.2	3.7	.	.
Cn1c(O)c(/C=N/NC(=O)c2cc3ccccc3cc2O)c2ccccc21	14.0	-3.4	-6.0	-1.7	14.2	50.0*	-12.9	53.3*
CC(=O)c1cccc(NC(=O)NCCc2c[nH]c3ccccc23)c1	0.5	-0.2	3.9	-0.6	-4.7	1.6	.	.
COCCNC(=O)c1ccc(N2CC3CC(C2)c2cccc(=O)n2C3)c(NC(=O)c2ccccc2Br)c1 (stereo not given)	-7.5	-3.4	-0.7	2.8	0.2	49.1*	6.6	2.1
CCN(CC(=O)Nc1ccc(NC(C)=O)cc1)C(=O)/C=C/c1ccc(C)o1	-7.4	0.1	5.5	-1.9	7.9	5.7	.	.
